The structures appear in SMILES notation.

Here are results for 1 compound from paper PMC9111543 (International Journal for Parasitology: Drugs and Drug …, 2022).

The data set can be described thus: Cytotoxicity assay on MRC-5 fibroblasts. Type of data set: cell-based. To be noted: human, MRC-5SV2 cells. In outline:
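MRC-5SV2 cells grown in MEM with L-glutamine, NaHCO3 and 5% hiFBS, seeded at 15,000 cells/well. Four-fold dilutions of test compound were added, with a highest in-test concentration of 64 μM. Cells were exposed for 72 h at 37 °C and 5% CO2, then incubated with resazurin for 4 h and read by fluorescence. CC50 was calculated from ≥2 independent experiments in duplicate.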

The CC50 is the concentration giving 50% cytotoxicity. The compound `CC[n+]1c(-c2ccccc2)c2cc(N/N=N/c3cccc(C(=N)N)c3)ccc2c2ccc(N)cc21` [isometamidium] displayed a CC50 at 72 h of 22.7 µM. That is a double-digit micromolar value.
